Data taken from ChEMBL document CHEMBL4130635, “2,4-Diaminoquinazolines as Dual Toll-like Receptor (TLR) 7/8 Modulators for the Treatment of Hepatitis B Virus” (J Med Chem, 2018).

What was measured:
[1] = target: T1, Toll-like receptor 7 (Homo sapiens) (UniProt Q9NYK1); assay: Agonist activity at TLR7 in human PBMC assessed as suppression of HCV replicon replication in human HuH7 luc/neo cells harboring RNA encoding bicistronic expression construct comprising wild type HCV type 1b NS3-NS5B regions exposed to conditioned media from compound treated PBMCs after 24 hrs by luciferase reporter gene assay; assay type: cell-based
T1 sequence (whole entry): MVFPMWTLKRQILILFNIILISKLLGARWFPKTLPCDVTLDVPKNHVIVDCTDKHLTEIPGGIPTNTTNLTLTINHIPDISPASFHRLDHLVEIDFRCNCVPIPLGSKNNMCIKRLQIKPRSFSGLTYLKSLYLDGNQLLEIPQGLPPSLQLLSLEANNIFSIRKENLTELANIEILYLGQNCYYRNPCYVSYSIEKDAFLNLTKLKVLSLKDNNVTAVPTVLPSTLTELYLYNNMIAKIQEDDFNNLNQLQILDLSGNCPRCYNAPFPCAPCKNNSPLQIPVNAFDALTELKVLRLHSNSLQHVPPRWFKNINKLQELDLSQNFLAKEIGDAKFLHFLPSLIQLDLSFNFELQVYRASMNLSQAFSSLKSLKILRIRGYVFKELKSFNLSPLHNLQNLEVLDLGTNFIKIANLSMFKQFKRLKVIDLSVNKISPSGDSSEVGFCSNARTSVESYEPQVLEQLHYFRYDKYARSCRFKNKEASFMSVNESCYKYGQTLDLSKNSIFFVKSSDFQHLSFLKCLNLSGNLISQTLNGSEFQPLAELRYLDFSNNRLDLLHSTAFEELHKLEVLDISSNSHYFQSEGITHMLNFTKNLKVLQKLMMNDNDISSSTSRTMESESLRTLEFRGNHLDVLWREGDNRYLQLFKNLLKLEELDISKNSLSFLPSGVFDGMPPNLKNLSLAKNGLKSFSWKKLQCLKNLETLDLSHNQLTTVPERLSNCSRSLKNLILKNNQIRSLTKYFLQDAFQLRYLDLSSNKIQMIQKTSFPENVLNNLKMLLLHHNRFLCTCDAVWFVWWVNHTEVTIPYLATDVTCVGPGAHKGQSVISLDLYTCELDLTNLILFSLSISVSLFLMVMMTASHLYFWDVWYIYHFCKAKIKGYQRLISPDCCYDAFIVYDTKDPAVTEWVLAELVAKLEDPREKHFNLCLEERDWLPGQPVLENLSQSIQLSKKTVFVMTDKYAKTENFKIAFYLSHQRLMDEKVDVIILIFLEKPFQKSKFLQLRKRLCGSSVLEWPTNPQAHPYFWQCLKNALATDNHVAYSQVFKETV
Summary of the method: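 Human PBMCs were incubated with compound. Their medium was then transferred onto an HCV replicon system, so the antiviral read-out reflects interferon and cytokines the PBMCs induced. Values are reported as lowest effective concentration (LEC), averaged when determined in two or more independent experiments.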

[2] = target: 5-hydroxytryptamine receptor 2A (Homo sapiens, UniProt P28223); assay: Inhibition of 5-HT2A receptor (unknown origin)
Sequence of 5-hydroxytryptamine receptor 2A (P28223 whole entry): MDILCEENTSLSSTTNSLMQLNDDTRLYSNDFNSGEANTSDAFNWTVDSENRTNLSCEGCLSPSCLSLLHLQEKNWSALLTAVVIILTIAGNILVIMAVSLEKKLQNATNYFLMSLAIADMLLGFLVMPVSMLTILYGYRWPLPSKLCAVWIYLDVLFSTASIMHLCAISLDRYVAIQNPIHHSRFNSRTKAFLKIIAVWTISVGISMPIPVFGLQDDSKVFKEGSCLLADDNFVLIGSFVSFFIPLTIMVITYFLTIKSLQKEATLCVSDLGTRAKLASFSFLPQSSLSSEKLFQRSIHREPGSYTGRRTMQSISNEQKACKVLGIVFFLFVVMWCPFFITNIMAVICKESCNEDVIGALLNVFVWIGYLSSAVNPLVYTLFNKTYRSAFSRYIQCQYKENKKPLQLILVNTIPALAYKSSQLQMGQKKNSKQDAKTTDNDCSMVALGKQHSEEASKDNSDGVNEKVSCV

[3] = Metabolic stability in mouse liver microsomes assessed as compound metabolized at 1 uM after 15 mins; assay type: ADME, microsome; conditions: read-out: Drug metabolism
Summary of the method: (§1)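 Mouse (M) or human (H) liver microsomes incubated with compound at 1 μM; percent metabolized after 15 min.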

[4] = Cytotoxicity against HEK293 cells assessed as reduction in cell viability after 6 hrs by ATP lite assay; assay type: cell-based; conditions: human
[5] = target: T1, Toll-like receptor 7 (Homo sapiens); assay: Agonist activity at human TLR7 expressed in HEK293 cells assessed as induction of receptor activation incubated for 6 hrs by NF-kappaB-luciferase reporter gene assay; assay type: cell-based
Summary of the method: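 HEK cell-based assay using a wild-type TLR7 expression vector; a parallel TLR8 vector construct served for selectivity. Results are expressed as lowest effective concentration (LEC), averaged over independent experiments where determined two or more times. A separate HEK 293 cytotoxicity (TOX) assay gave CC50 alongside.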

[6] = target: Alpha-1A adrenergic receptor; assay: Inhibition of alpha-1A adrenergic receptor (unknown origin)
D(1A) dopamine receptor = D(1A) dopamine receptor (Homo sapiens, UniProt P21728); assay: Inhibition of dopamine D1 receptor (unknown origin)
Sequence of D(1A) dopamine receptor (P21728 whole entry): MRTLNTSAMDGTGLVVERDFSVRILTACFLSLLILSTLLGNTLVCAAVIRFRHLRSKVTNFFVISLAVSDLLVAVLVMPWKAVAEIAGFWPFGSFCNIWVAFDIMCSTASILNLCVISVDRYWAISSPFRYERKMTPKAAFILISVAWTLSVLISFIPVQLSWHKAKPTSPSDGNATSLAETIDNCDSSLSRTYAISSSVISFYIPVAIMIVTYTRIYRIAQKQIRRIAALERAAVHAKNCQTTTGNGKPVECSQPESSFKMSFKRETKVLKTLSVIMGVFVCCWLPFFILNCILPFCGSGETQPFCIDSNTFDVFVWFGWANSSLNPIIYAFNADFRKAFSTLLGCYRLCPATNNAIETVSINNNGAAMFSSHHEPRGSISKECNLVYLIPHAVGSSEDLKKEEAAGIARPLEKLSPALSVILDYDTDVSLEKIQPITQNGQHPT

Cytochrome P450 2D6 = Cytochrome P450 2D6 (Homo sapiens, UniProt P10635); assay: Inhibition of CYP2D6 (unknown origin); assay type: ADME
Sequence of Cytochrome P450 2D6 (P10635 whole entry): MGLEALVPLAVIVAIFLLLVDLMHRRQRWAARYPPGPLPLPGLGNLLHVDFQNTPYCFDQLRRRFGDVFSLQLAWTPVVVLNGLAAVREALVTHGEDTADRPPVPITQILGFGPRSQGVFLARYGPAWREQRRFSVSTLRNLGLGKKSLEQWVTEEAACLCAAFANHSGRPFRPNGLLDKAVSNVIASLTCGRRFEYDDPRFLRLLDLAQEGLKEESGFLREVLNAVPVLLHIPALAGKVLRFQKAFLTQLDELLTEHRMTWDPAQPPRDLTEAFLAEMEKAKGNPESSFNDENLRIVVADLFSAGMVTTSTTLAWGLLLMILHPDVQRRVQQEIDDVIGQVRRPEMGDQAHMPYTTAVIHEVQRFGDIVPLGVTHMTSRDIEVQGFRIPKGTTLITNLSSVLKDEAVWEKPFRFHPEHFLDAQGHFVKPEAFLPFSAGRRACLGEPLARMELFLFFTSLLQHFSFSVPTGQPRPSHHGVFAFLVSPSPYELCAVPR

[7] = target: T2, Toll-like receptor 8 (Homo sapiens) (UniProt Q9NR97); assay: Agonist activity at human TLR8 expressed in HEK293 cells assessed as induction of receptor activation incubated for 6 hrs by NF-kappaB-luciferase reporter gene assay; assay type: cell-based
T2 sequence (whole entry): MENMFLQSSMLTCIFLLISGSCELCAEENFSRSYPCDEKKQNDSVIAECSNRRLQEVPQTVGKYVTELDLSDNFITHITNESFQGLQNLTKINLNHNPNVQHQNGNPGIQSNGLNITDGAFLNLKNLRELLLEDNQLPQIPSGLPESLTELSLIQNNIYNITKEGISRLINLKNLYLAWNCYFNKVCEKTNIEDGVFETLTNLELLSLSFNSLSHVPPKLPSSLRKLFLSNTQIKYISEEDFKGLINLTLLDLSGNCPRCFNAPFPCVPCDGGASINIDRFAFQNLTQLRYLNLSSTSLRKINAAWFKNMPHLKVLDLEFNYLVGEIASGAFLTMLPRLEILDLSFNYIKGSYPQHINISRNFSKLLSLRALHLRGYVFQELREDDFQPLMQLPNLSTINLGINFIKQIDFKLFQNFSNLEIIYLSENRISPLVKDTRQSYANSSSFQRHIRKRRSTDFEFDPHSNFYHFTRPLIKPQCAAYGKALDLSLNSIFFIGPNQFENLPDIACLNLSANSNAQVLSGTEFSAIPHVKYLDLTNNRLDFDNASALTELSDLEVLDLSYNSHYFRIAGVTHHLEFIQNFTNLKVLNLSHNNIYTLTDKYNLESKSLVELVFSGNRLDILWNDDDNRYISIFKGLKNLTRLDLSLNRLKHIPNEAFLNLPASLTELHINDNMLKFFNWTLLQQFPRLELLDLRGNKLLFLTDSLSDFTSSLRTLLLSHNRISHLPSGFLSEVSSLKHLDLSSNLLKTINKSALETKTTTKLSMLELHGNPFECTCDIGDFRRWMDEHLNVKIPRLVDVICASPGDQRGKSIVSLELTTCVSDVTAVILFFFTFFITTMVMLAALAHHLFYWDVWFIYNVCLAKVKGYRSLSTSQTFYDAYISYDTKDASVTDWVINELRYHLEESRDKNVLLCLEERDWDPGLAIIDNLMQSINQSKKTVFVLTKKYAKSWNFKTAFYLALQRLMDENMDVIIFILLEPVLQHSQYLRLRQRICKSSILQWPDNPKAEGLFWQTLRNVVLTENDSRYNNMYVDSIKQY

[8] = Metabolic stability in human liver microsomes assessed as compound metabolized at 1 uM after 15 mins; assay type: ADME, microsome; conditions: read-out: Drug metabolism; summary of the method: as §1
[9] = target: Voltage-gated inwardly rectifying potassium channel KCNH2 (Homo sapiens, UniProt Q12809); assay: Inhibition of radioligand binding to human ERG expressed in HEK293 cell membranes by scintillation counting method
Sequence of Voltage-gated inwardly rectifying potassium channel KCNH2 (Q12809 whole entry): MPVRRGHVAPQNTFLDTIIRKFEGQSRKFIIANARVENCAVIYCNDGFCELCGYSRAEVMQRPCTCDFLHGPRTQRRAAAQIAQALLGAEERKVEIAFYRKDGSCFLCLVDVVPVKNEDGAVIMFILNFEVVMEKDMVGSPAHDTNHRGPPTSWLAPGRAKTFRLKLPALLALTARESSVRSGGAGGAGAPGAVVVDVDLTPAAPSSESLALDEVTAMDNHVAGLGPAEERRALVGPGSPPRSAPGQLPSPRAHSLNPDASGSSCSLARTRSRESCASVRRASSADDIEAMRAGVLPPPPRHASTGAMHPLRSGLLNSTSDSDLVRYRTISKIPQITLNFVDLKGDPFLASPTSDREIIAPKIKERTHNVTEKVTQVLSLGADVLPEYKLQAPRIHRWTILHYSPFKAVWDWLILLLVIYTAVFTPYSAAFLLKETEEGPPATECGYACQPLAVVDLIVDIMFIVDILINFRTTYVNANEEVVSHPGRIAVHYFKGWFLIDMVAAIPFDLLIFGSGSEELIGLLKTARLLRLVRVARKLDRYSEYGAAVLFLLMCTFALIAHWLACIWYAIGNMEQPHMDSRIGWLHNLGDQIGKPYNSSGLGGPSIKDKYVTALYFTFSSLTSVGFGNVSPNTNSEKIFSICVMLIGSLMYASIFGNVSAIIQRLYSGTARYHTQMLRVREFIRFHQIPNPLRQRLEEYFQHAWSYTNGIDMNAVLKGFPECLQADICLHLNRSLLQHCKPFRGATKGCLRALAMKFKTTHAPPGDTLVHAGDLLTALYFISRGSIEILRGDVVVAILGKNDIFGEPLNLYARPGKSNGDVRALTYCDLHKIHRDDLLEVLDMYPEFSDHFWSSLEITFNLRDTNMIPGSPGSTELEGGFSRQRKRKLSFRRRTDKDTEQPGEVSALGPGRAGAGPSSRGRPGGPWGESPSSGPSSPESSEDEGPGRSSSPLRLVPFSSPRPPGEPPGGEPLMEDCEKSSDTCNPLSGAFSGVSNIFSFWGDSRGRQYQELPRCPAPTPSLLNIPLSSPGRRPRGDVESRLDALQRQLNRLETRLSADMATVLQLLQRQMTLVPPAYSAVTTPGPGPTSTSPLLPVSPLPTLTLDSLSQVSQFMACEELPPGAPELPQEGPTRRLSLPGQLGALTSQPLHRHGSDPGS

## CCC[C@@H](CCO)Nc1nc(N)nc2cc(OC)ccc12
[1]
  MEC: 0.5 µM
[2]
  IC50: 1780 nM
[3]
  metabolised at 0.25 h, 1 µM: 65%
[4]
  CC50 at 6 h: > 24 µM
[5]
  MEC: 0.2 µM
[6]
  IC50: 2340 nM
D(1A) dopamine receptor
  IC50: 5.75 µM
Cytochrome P450 2D6
  IC50: 600 nM
[7]
  MEC: 0.13 µM
[8]
  metabolised at 0.25 h, 1 µM: 35%
[9]
  IC50: > 10 µM
